High-throughput results as filed in PubChem BioAssay.
Most compounds without a hit are left out; they make up all but 3.1% or so of the library.
PAX8 inh HTS = inhibitors of PAX8 transcriptional activity in RMG-I cells. RMG-I TPO-luciferase reporter, SteadyGlo, 24 h. inhibition, % at 12.6 µM. hit rate 1.2% among 360,000;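 active = mean replicate inhibition at least 60% with every replicate also reaching 60%; inconclusive = only one of the two criteria is met; inactive = mean below 60% and not all replicates reaching 60%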;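 also: luciferase light reporting Pax8 driven TPO promoter activity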
FGF22 binding = shifts melting point of recombinant human FGF22; Q9HCT0; recombinant FGF22 thermal shift, SYPRO orange fluorescence; percent of sucrose octasulfate shift, DMSO zero; activity (Tm shift, normalised), % at 9.99 µM; hit rate 1.5% among 340,000; AID 651658;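 active = mean Tm shift, scaled 0 neutral to 100 positive control, at about 1.3% or above, every replicate too, limit read from the data; inconclusive = no clear call, values can overlap the other calls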
Target sequence (Q9HCT0 whole entry, looked up): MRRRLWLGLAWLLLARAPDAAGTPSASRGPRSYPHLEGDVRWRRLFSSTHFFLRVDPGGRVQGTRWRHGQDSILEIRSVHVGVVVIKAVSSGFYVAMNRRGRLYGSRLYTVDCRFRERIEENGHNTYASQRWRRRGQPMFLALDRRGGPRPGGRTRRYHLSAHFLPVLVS
FN deposition inh = fibronectin deposition inhibition. inhibition, % at 12.6 µM. AH1F fibroblasts, Alexa488-fibronectin deposition fluorescence, overnight. AID 743247. hit rate 0.086% among 350,000;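 active = mean inhibition across replicates of 30% or more, regardless of how many single replicates reach that level; inconclusive = mean under 30% yet at least half of replicates reach 30%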
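Assay system: AH1F fibroblast monolayer, labelled fibronectin deposition. Amount: 10000 cells per well. Also added: labelled fibronectin 24 nM. Compound: single-point pinned compound. Incubation: cell attachment 1 h, compound and FN exposure overnight. Detection: fluorescence after three HBSS washes, excitation 485 nm, emission 525 nm. Read-out: inhibition of fibronectin deposition signal.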
EWS-Fli inh = inhibitors of EWS/Fli oncoprotein transcriptional activity; hit rate 0.67% among 350,000; inhibition, % at 12.6 µM; A673 NR0B1-luciferase reporter, viability-normalised; AID 651661;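 active = mean inhibition of at least 50% after viability correction, with every replicate also passing that limit; inconclusive = mean reaches 50% but only one of two replicates passes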;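 also: firefly luciferase signal divided by Alamar Blue viability fluorescence both relative to DMSO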
PGC1a acetyl inh = modulators of PGC1a acetylation; U2OS PGC1a acetylation, AlphaScreen anti-acetyl-lysine; with virally co-expressed GCN5 acetyltransferase; inhibition, % at 15.6 µM; hit rate 0.17% among 350,000; AID 651687;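 active = every replicate shows inhibition of at least 40%; inconclusive = mean inhibition at least 40% but some replicate below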
Env fusion inh = blocks HIV Env-driven cell-cell fusion; AID 651610; inhibition, % at 12.3 µM; HeLa-JRFL Env/CEM21 cell fusion, luciferase; hit rate 1.1% among 360,000;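 active = mean replicate inhibition score of at least 50 and every replicate individually at or above 50; inconclusive = only one of the two criteria met; inactive = mean below 50 and not all replicates reaching 50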
Hits are given with their value; – = inactive; ? = inconclusive; · = no result given; [ ] = dose if it differs, or a comment.

SMILES | PAX8 inh HTS | FGF22 binding | FN deposition inh | EWS-Fli inh | PGC1a acetyl inh | Env fusion inh
CC(O)CC(=O)OC[C@]12CC[C@H]3[C@@](C)(CC[C@H]4C(C)(C)CCC[C@]34C)[C@@H]1CC(C1=CC(=O)OC1O)O2 (some centres undefined) | · | – | · | 59.2 | – | ·
C[C@@H]1CN([C@@H](C)CO)C(=O)c2cc(NC(=O)Nc3ccc(C(F)(F)F)cc3)ccc2O[C@H]1CN(C)Cc1ccc(C(=O)O)cc1 | · | – | – | – | – | ·
C[C@@H]1CN([C@H](C)CO)C(=O)c2cccc(NC(=O)C3CCOCC3)c2O[C@H]1CN(C)Cc1ccc(Oc2ccccc2)cc1 | – | – | · | – | – | –
O=C(O)c1ccc(-n2[nH]c3c(c2=O)CCCC3)cc1 | – | 43 | – | – | – | –
CCCNC(=S)N1CCN(c2nc(C)nc3sc4c(c23)CCCC4)CC1 | – | 43 | – | – | – | –
CSc1ccc(CNc2nnnn2C)cc1 | – | 43 | – | – | – | –
C[C@@H]1CN([C@@H](C)CO)C(=O)c2cc(/C=C/c3ccccc3)cnc2O[C@@H]1CN(C)C(=O)NC1CCCCC1 | – | – | – | – | – | –
C=CC[C@@H](CC(=O)N(CCO)Cc1ccccc1)C(=O)N[C@H](COC(=O)[C@@H](CC=C)CC(=O)OC(C)(C)C)Cc1c[nH]c2ccccc12 | – | – | – | – | – | –
C[C@H]1CN([C@@H](C)CO)C(=O)c2cc(NC(=O)NC3CCCCC3)ccc2O[C@H]1CN(C)C(=O)NC1CCCCC1 | · | – | · | – | – | –
COCC#Cc1ccc2c(c1)O[C@@H](CN(C)C(=O)c1ccccc1)[C@H](C)CN([C@H](C)CO)S2(=O)=O | · | – | · | – | – | –
O=[N+]([O-])c1nn(-c2ccccc2)n(O)c1=NCCc1ccccc1 | · | · | · | · | – | ·
Cc1ccc(S(=O)(=O)N(C)C[C@H]2Oc3c(NC(=O)Nc4c(C)noc4C)cccc3C(=O)N([C@@H](C)CO)C[C@H]2C)cc1 | – | – | · | – | – | –
CN(C)c1ccc(O)c2c1CC1CC3[C@@H](N(C)C)C(=O)C(C(N)=O)=C(O)[C@]3(O)C(=O)C1=C2O (some centres undefined) | – | – | – | – | – | 73
C=C1CCN([C@H](C(=O)O)C(C)C)S(=O)(=O)c2ccccc21 | – | – | – | – | – | –
O=C(c1ccc(-c2ccccc2)cc1)C1CCCN(C(=O)Cn2cncn2)C1 (centres undefined) | – | 42.9 | – | – | – | –
CCOC(=O)c1cnc2ccccc2c1Nc1ccc(C(=O)O)cc1 | – | 43.8 | – | – | – | –
COc1ccc(CN(C)C[C@@H]2Oc3ccc(NC(=O)Nc4ccc(C(F)(F)F)cc4)cc3CC(=O)N([C@@H](C)CO)C[C@@H]2C)cc1 | – | – | · | – | – | –
C[C@@H]1CN([C@@H](C)CO)S(=O)(=O)c2ccc(/C=C/c3ccccc3)cc2O[C@H]1CN(C)C(=O)Nc1ccc(F)cc1 | · | 1.6 | – | – | – | –
COc1ccc(CN(C)C[C@@H]2OCCCC[C@H](C)Oc3ccc(NC(=O)Cc4ccccc4)cc3C(=O)N([C@H](C)CO)C[C@H]2C)cc1 | – | – | · | – | – | –
CCOC(=O)NC(=O)CSc1nnnn1-c1ccc(C)cc1 | – | · | – | · | 94 | –
Clc1ccccc1CNCc1ccncc1 | – | 43 | – | – | – | –
N#Cc1ccccc1COc1ccc(/C=C/C(=O)O)cc1 | – | 43.2 | – | 57.7 | · | –
C[C@@H]1CCCCO[C@@H](CN(C)C(=O)C2CCCCC2)[C@H](C)CN([C@@H](C)CO)C(=O)c2cc(NS(=O)(=O)c3ccc(Cl)cc3)ccc2O1 | 81 | – | – | – | – | –
CCN(CC)c1ccc(C(=O)NNC(=O)CCNC(=O)c2ccccc2)cc1 | – | – | – | – | – | ·
C[C@@H]1CCCCO[C@H](CN(C)Cc2ccc(Cl)c(Cl)c2)[C@H](C)CN([C@@H](C)CO)C(=O)c2cc(NC(=O)Nc3ccccc3)ccc2O1 | 81.7 | – | – | – | – | –
SMILES | PAX8 inh HTS | FGF22 binding | FN deposition inh | EWS-Fli inh | PGC1a acetyl inh | Env fusion inh
Cn1c(SCC(=O)c2ccccc2)nnc1-c1ccccn1 | 90 | – | – | – | – | –
Cc1ccc(N2CC(C(=O)Nc3ccc(S(=O)(=O)NCC4CCCO4)cc3)CC2=O)cc1C (centres undefined) | – | – | – | · | · | –
CC(=O)N(C)C[C@@H]1Oc2cc(C#CC(C)(C)O)ccc2S(=O)(=O)N([C@@H](C)CO)C[C@H]1C | · | – | – | – | – | –
CC(=O)Nc1nc(C(=O)O)cs1 | – | 43 | – | – | – | –
Cn1nnnc1Sc1ncnc2scc(-c3ccccc3)c12 | 91 | · | – | · | – | –
C[C@@H]1C[C@@H]2OC(=O)[C@]3(C)[C@H]2[C@@H](OC3(C)O)[C@]2(C)C(=O)C=C[C@H]12 (some centres undefined) | – | – | – | – | · | –
COC(=O)c1cnn(-c2nc(OC)cc(OC)n2)c1C | – | – | – | – | · | –
O=C(NC(=O)c1cccc(F)c1)Nc1nc(-c2ccc(F)cc2)cc(C(F)(F)F)n1 | – | 44 | – | – | · | –
Cc1nc2ccccc2n1CC(=O)NCc1ccccc1 | · | · | – | · | – | 82.7
COCCNc1nc(-c2cc(C)n(CCc3ccc(OC)cc3)c2C)cs1 | – | 43 | – | – | – | –
Cc1ccc(S(=O)(=O)N(C)C[C@@H]2Oc3ccc(NC(=O)Nc4ccc(C(F)(F)F)cc4)cc3CC(=O)N([C@@H](C)CO)C[C@@H]2C)cc1 | 81.1 | – | – | 51.5 | – | –
O=C(CCN1C(=O)c2cccc3cccc(c23)C1=O)Nc1ccccc1 | – | 43.2 | – | – | – | –
C[C@@H]1CCCCO[C@H](CN(C)CC2CCCCC2)[C@H](C)CN([C@@H](C)CO)C(=O)c2cc(NC(=O)Cc3ccccc3)ccc2O1 | – | – | · | 72.7 | – | –
C[C@H]1CN([C@@H](C)CO)C(=O)c2cccc(NC(=O)c3cnccn3)c2O[C@H]1CN(C)CC1CC1 | · | – | · | – | – | –
S=c1sc2c(Cl)ncnc2n1-c1ccccc1 | 93.3 | – | – | 74.2 | 64.0 | –
CC(C)NC(=O)N(C)C[C@@H]1Oc2ccc(NC(=O)Nc3ccccc3)cc2C(=O)N([C@H](C)CO)C[C@H]1C | – | – | · | – | – | –
COc1ccc(NC(=O)Nc2cccc3c2O[C@@H](CN(C)C(=O)Nc2c(C)noc2C)[C@H](C)CN([C@@H](C)CO)C3=O)cc1 | – | – | – | – | – | –
